Test results reported in ChEMBL document CHEMBL1122201, “Carboxyimamidate, a low-molecular-weight polyelectrolyte with antitumor properties and low toxicity” (1982).
Where “and” joins values, the source holds several entries; their conditions need not be identical. Equal entries are not always repeated.

Tests used:
Mus musculus [1] = assay: Proportion of survivors was determined on the 60th day at a dose of 1200-1500 (mg/kg)/day; assay type: functional
Procedure, shortened: (§1)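 Lewis lung carcinoma model in mice, groups of 10. Dosing daily on days 1-5, 1-8 or 1-10, ip or subcutaneous. Dose ranges pooled from nine independent experiments run at different levels. ILS is the percent increase in mean life span, excluding cures, over the mean of 3 or 4 untreated control groups of 10. Survivors scored at day 60.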

Mus musculus [2] = assay: Proportion of survivors was determined on the 60th day at a dose of 158-251 mg/kg/day; assay type: functional; procedure, shortened: as §1
Mus musculus [3] = assay: Proportion of survivors was determined on the 60th day at a dose of 2400-2512 (mg/kg)/day; assay type: functional; procedure, shortened: as §1
Mus musculus [4] = assay: Proportion of survivors was determined on the 60th day at a dose of 500-600 mg/kg/day; assay type: functional; procedure, shortened: as §1
Mus musculus [5] = assay: Proportion of survivors was determined on the 60th day at a dose of 62-75 mg/kg/day; assay type: functional; procedure, shortened: as §1
Mus musculus [6] = assay: Proportion of survivors was determined on the 60th day at a dose of 900-1000 mg/kg/day; assay type: functional; procedure, shortened: as §1
Mus musculus [7] = organism: Mus musculus; assay: Increase in mean life span was measured against ADJ-PC6 plasmacytoma cells; assay type: functional
Procedure, shortened: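 10^6 Trypan blue-excluding cells implanted ip (P815 sc) in groups of 10 mice: B6D2F1 for L5178Y and P815, BALB/c for ADJ-PC6, C3H for Gardner. Drug given ip in sterile saline, 0.5 mL/mouse, at or below the maximally tolerated dose for the schedule. ILS excludes long-term tumor-free survivors. Animals held 60 days; Student's t test against untreated controls.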

Mus musculus [8] = organism: Mus musculus; assay: Increase in mean life span was measured against B16 melanoma cells; assay type: functional
Mus musculus [9] = organism: Mus musculus; assay: Increase in mean life span was measured against B16 melanoma cells carcinoma 26; assay type: functional
Mus musculus [10] = assay: Ratio of mean tumor volume of treated groups to that of the mean of total untreated controls in the subcutaneous Lewis Lung Carcinoma model at a dose of 100-125 (mg/kg)/day; assay type: functional
Procedure, shortened: (§2)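 Mice bearing sc Lewis lung carcinoma (groups of 10) received the saline-dissolved agent daily on days 1-5, 1-8 or 1-10, ip or sc. Perpendicular tumor diameters were measured with vernier calipers on day 14, and volume was taken as 0.5 × length × width². T/C is treated mean volume over the mean of all untreated controls (3-4 groups of 10), pooled across experiments as mean ± SE.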

Mus musculus [11] = assay: Ratio of mean tumor volume of treated groups to that of the mean of total untreated controls in the subcutaneous Lewis Lung Carcinoma model at a dose of 1200-1500 mg/kg/day; assay type: functional; procedure, shortened: as §2
Mus musculus [12] = assay: Ratio of mean tumor volume of treated groups to that of the mean of total untreated controls in the subcutaneous Lewis Lung Carcinoma model at a dose of 158-251 (mg/kg)/day; assay type: functional; procedure, shortened: as §2
Mus musculus [13] = assay: Ratio of mean tumor volume of treated groups to that of the mean of total untreated controls in the subcutaneous Lewis Lung Carcinoma model at a dose of 2400-2512 (mg/kg)/day; assay type: functional; procedure, shortened: as §2
Mus musculus [14] = assay: Ratio of mean tumor volume of treated groups to that of the mean of total untreated controls in the subcutaneous Lewis Lung Carcinoma model at a dose of 300-400 (mg/kg)/day; assay type: functional; procedure, shortened: as §2
Mus musculus [15] = assay: Ratio of mean tumor volume of treated groups to that of the mean of total untreated controls in the subcutaneous Lewis Lung Carcinoma model at a dose of 500-600 (mg/kg)/day; assay type: functional; procedure, shortened: as §2
Mus musculus [16] = assay: Ratio of mean tumor volume of treated groups to that of the mean of total untreated controls in the subcutaneous Lewis Lung Carcinoma model at a dose of 62-75 mg/kg/day; assay type: functional; procedure, shortened: as §2
Mus musculus [17] = assay: Ratio of mean tumor volume of treated groups to that of the mean of total untreated controls in the subcutaneous Lewis Lung Carcinoma model at a dose of 900-1000 mg/kg/day; assay type: functional; procedure, shortened: as §2
Mus musculus [18] = assay: Proportion of survivors was determined on the 60th day at a dose of 300-400 (mg/kg)/day; assay type: functional; procedure, shortened: as §1
Mus musculus [19] = organism: Mus musculus; assay: Tumor weight inhibition against colon carcinoma 38
Mus musculus [20] = organism: Mus musculus; assay: Tumor weight inhibition against colon carcinoma 26
Mus musculus [21] = organism: Mus musculus; assay: Tumor weight inhibition against B16 melanoma cells
Mus musculus [22] = organism: Mus musculus; assay: Tumor weight inhibition against M5076 ovarian tumor
Mus musculus [23] = organism: Mus musculus; assay: Tumor weight inhibition against P815 mastocytoma cells
[24] = tested on: Walker carcinosarcoma 256 (Rattus norvegicus); assay: Tumor weight inhibition Walker carcinosarcoma cells against
Mus musculus [25] = organism: Mus musculus; assay: Tumor weight inhibition against EMT6 mammary carcinoma cells
Mus musculus [26] = organism: Mus musculus; assay: Tumor weight inhibition against Nettesheim lung carcinoma cells
Mus musculus [27] = organism: Mus musculus; assay: Tumor weight inhibition against Madison 109 lung carcinoma cells
Rattus norvegicus = organism: Rattus norvegicus; assay: Increase in mean life span was measured against Walker carcinosarcoma cells

## CC(c1ccccc1)C1C(=O)NC(=O)C1CCC(C(N)=O)C(CCC(CC(=O)O)C(N)=O)C(=O)O.N.N (stereo not drawn)
Mus musculus [1]
  Proportion of survivors: 0.21
Mus musculus [2]
  Proportion of survivors: 0.04
Mus musculus [3]
  Proportion of survivors: 0.13
Mus musculus [4]
  Proportion of survivors: 0.12
Mus musculus [5]
  Proportion of survivors: 0.03
Mus musculus [6]
  Proportion of survivors: 0.21
Mus musculus [7]
  ILS: 24%
Mus musculus [8]
  ILS: 21% and 11%
Mus musculus [9]
  ILS: 7%
Mus musculus [10]
  T/C: 0.62
Mus musculus [11]
  T/C: 0.16
Mus musculus [12]
  T/C: 0.58
Mus musculus [13]
  T/C: 0.1
Mus musculus [14]
  T/C: 0.4
Mus musculus [15]
  T/C: 0.32
Mus musculus [16]
  T/C: 0.59
Mus musculus [17]
  T/C: 0.17
Mus musculus [18]
  Proportion of survivors: 0.09
Mus musculus [19]
  TWI: 44
Mus musculus [20]
  TWI: 70
Mus musculus [21]
  TWI: 74
Mus musculus [22]
  TWI: 89
Mus musculus [23]
  TWI: 60 and 53
[24]
  TWI: 21
Mus musculus [25]
  TWI: 14
Mus musculus [26]
  TWI: 39
Mus musculus [27]
  TWI: 67 and 78 and 50
Rattus norvegicus
  ILS: 3%
